Assay results: ChEMBL document CHEMBL4346684, “Synthesis and structure-bactericidal activity relationships of non-ketolides: 9-Oxime clarithromycin 11,12-cyclic carbonate featured with three-to eight-atom-length spacers at 3-OH” (Eur J Med Chem, 2019)
≈ marks a conversion by molar mass, not a printed value.

What was measured:
Format in all cases: functional
[1] = test system: Streptococcus pneumoniae; assay: Antimicrobial activity against erythromycin-susceptible Streptococcus pneumoniae ATCC 49619 incubated in CAMHB medium for 20 to 24 hrs by two-fold microbroth dilution method
[2] = test system: Streptococcus pneumoniae; assay: Antimicrobial activity against mef-encoded erythromycin resistant Streptococcus pneumoniae PU09 incubated in CAMHB medium for 20 to 24 hrs by two-fold microbroth dilution method
[3] = test system: Streptococcus pneumoniae; assay: Bactericidal activity against erythromycin-susceptible Streptococcus pneumoniae ATCC 49619 assessed as reduction in colony formation incubated in CAMHB medium for 20 to 24 hrs followed by 24 hrs subculturing in the medium without test compound
[4] = test system: Streptococcus pneumoniae; assay: Ratio of MBC to MIC for erythromycin-susceptible Streptococcus pneumoniae ATCC 49619
[5] = test system: Streptococcus pneumoniae; assay: Bactericidal activity against mef-encoded erythromycin resistant Streptococcus pneumoniae PU09 assessed as reduction in colony formation incubated in CAMHB medium for 20 to 24 hrs followed by 24 hrs subculturing in the medium without test compound
[6] = test system: Streptococcus pneumoniae; assay: Ratio of MBC to MIC for mef-encoded erythromycin resistant Streptococcus pneumoniae PU09
[7] = test system: Streptococcus pyogenes; assay: Antimicrobial activity against inducibly erythromycin resistant Streptococcus pyogenes 01-968 expressing i-ermA incubated in CAMHB medium for 20 to 24 hrs by two-fold microbroth dilution method
[8] = test system: Streptococcus pyogenes; assay: Bactericidal activity against inducibly erythromycin resistant Streptococcus pyogenes 01-968 expressing i-ermA assessed as reduction in colony formation incubated in CAMHB medium for 20 to 24 hrs followed by 24 hrs subculturing in the medium without test compound
[9] = test system: Streptococcus pyogenes; assay: Ratio of MBC to MIC for inducibly erythromycin resistant Streptococcus pyogenes 01-968 expressing i-ermA
[10] = test system: Staphylococcus aureus; assay: Antimicrobial activity against constitutively erythromycin resistant and methicillin resistant Staphylococcus aureus PU20 expressing c-ermC incubated in CAMHB medium for 20 hrs by two-fold microbroth dilution method; conditions: PU20, 20 h
Method in brief: (§1)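 Purified fresh Staphylococcus isolate at about 5×10^5 CFU/ml final in CAMHB, 35 °C for 20 h. Each run included ATCC strains and reference antibiotics as QC, plus an antibiotic-free growth control.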

[11] = test system: Staphylococcus aureus; assay: Bactericidal activity against constitutively erythromycin resistant and methicillin-resistant Staphylococcus aureus PU20 expressing c-ermC assessed as reduction in colony formation incubated in CAMHB medium for 20 hrs followed by 24 hrs subculturing in the medium without test compound
[12] = test system: Staphylococcus aureus; assay: Antimicrobial activity against inducibly erythromycin-resistant and methicillin resistant Staphylococcus aureus PU32 expressing i-ermA incubated in CAMHB medium for 20 hrs by two-fold microbroth dilution method; conditions: PU32, 20 h; method in brief: as §1
[13] = test system: Staphylococcus aureus; assay: Bactericidal activity against inducibly erythromycin-resistant and methicillin resistant Staphylococcus aureus PU32 expressing i-ermA assessed as reduction in colony formation incubated in CAMHB medium for 20 hrs followed by 24 hrs subculturing in the medium without test compound
[14] = test system: Staphylococcus aureus; assay: Ratio of MBC to MIC for inducibly erythromycin-resistant and methicillin resistant Staphylococcus aureus PU32 expressing i-ermA
[15] = test system: Haemophilus influenzae; assay: Antimicrobial activity against azithromycin-susceptible Haemophilus influenzae ATCC 49247 incubated in HTM broth medium for 20 to 24 hrs by two-fold microbroth dilution method
[16] = test system: Haemophilus influenzae; assay: Bactericidal activity against azithromycin-susceptible Haemophilus influenzae ATCC 49247 assessed as reduction in colony formation incubated in HTM broth medium for 20 to 24 hrs followed by 24 hrs subculturing in the medium without test compound
[17] = test system: Haemophilus influenzae; assay: Ratio of MBC to MIC for azithromycin-susceptible Haemophilus influenzae ATCC 49247
[18] = test system: Streptococcus pneumoniae; assay: Antimicrobial activity against constitutively erythromycin resistant Streptococcus pneumoniae PU27 expressing c-erm incubated in CAMHB medium for 20 to 24 hrs by two-fold microbroth dilution method
Method in brief: (§2)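 Purified fresh Streptococcus isolate at about 5×10^5 CFU/ml final in CAMHB with 5% horse serum, 35 °C for 20–24 h. […] Each run included ATCC strains and reference antibiotics as QC, plus an antibiotic-free growth control.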

[19] = test system: Streptococcus pyogenes; assay: Antimicrobial activity against constitutively erythromycin resistant Streptococcus pyogenes A2 expressing c-erm incubated in CAMHB medium for 20 to 24 hrs by two-fold microbroth dilution method; method in brief: as §2
[20] = test system: Streptococcus pyogenes; assay: Antimicrobial activity against erythromycin-susceptible Streptococcus pyogenes A3 incubated in CAMHB medium for 20 to 24 hrs by two-fold microbroth dilution method
[21] = test system: Staphylococcus aureus; assay: Antimicrobial activity against erythromycin-susceptible Staphylococcus aureus ATCC 29213 incubated in CAMHB medium for 20 hrs by two-fold microbroth dilution method; conditions: ATCC 29213, 20 h
Method in brief: (§3)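 Clinical isolates and ATCC strains, purified by plate activation and used fresh; inoculum about 5×10^5 CFU/ml final. Grown in CAMHB at 35 °C for 20 h.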

[22] = test system: Staphylococcus aureus; assay: Antimicrobial activity against inducibly erythromycin-resistant Staphylococcus aureus PU32 expressing i-ermA incubated in CAMHB medium for 20 hrs by two-fold microbroth dilution method; conditions: PU32, 20 h
Method in brief: (§4)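 Purified fresh Staphylococcus isolate at about 5×10^5 CFU/ml final in CAMHB, 35 °C for 20 h. […] Each run included ATCC strains and reference antibiotics as QC, plus an antibiotic-free growth control.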

[23] = test system: Staphylococcus aureus; assay: Antimicrobial activity against constitutively erythromycin resistant Staphylococcus aureus PU20 expressing c-ermC incubated in CAMHB medium for 20 hrs by two-fold microbroth dilution method; conditions: PU20, 20 h; method in brief: as §4
[24] = test system: Staphylococcus aureus; assay: Antimicrobial activity against inducibly erythromycin resistant Staphylococcus aureus PU64 expressing i-ermA incubated in CAMHB medium for 20 hrs by two-fold microbroth dilution method; conditions: PU64, 20 h; method in brief: as §4
[25] = test system: Staphylococcus epidermidis; assay: Antimicrobial activity against Staphylococcus epidermidis E1 incubated in CAMHB medium for 20 hrs by two-fold microbroth dilution method; conditions: E1, 20 h; method in brief: as §3
[26] = test system: Moraxella catarrhalis; assay: Antimicrobial activity against erythromycin-susceptible Moraxella catarrhalis 13L332 incubated in CAMHB medium for 20 hrs by two-fold microbroth dilution method; conditions: 13L332, 20 h; method in brief: as §3
[27] = test system: Moraxella catarrhalis; assay: Bactericidal activity against erythromycin-susceptible Moraxella catarrhalis 13L332 assessed as reduction in colony formation incubated in CAMHB medium for 20 hrs followed by 24 hrs subculturing in the medium without test compound
[28] = test system: Moraxella catarrhalis; assay: Ratio of MBC to MIC for erythromycin-susceptible Moraxella catarrhalis 13L332
[29] = test system: Staphylococcus aureus; assay: Ratio of MBC to MIC for constitutively erythromycin resistant and methicillin-resistant Staphylococcus aureus PU20 expressing c-ermC

Row | Structure (SMILES) | MIC [1] [µg/mL] | MIC [2] [µg/mL] | MBC [3] [µg/mL] | Ratio [4] | MBC [5] [µg/mL] | Ratio [6] | MIC [7] [µg/mL] | MBC [8] [µg/mL] | Ratio [9] | MIC [10] [µg/mL] | MBC [11] [µg/mL] | MIC [12] [µg/mL] | MBC [13] [µg/mL] | Ratio [14] | MIC [15] [µg/mL] | MBC [16] [µg/mL] | Ratio [17] | MIC [26] [µg/mL] | MBC [27] [µg/mL] | Ratio [28] | also measured
1 | CC[C@H]1OC(=O)[C@H](C)[C@@H](OC(=O)NCCCc2ccc3c(c2)c(=O)c(C(=O)O)cn3C2CC2)[C@H](C)[C@@H](O[C@@H]2O[C@H](C)C[C@H](N(C)C)[C@H]2O)[C@](C)(OC)C[C@@H](C)/C(=N\OC)[C@H](C)[C@H]2OC(=O)O[C@@]21C | 1 (≈ 1.04 µM) | 2 (≈ 2.09 µM) | 2 (≈ 2.09 µM) | 2 | 8 (≈ 8.36 µM) | 4 | 4 (≈ 4.18 µM) | 8 (≈ 8.36 µM) | 2 | 256 (≈ 267 µM) | > 256 | 32 (≈ 33.4 µM) | > 256 | >8 | 256 (≈ 267 µM) | 256 (≈ 267 µM) | 1 |  |  |  | 
2 | CC[C@H]1OC(=O)[C@H](C)[C@@H](O[C@H]2C[C@@](C)(OC)[C@@H](O)[C@H](C)O2)[C@H](C)[C@@H](O[C@@H]2O[C@H](C)C[C@H](N(C)C)[C@H]2O)[C@](C)(OC)C[C@@H](C)C(=O)[C@H](C)[C@@H](O)[C@]1(C)O [CLARITHROMYCIN] | 0.06 to 0.064 (≈ 0.0802 to 0.0856 µM) | 4 (≈ 5.35 µM) | 0.125 to 0.25 (≈ 0.167 to 0.334 µM) | 2 - 4 | 8 to 32 (≈ 10.7 to 42.8 µM) | 2 - 8 | 1 to 8 (≈ 1.34 to 10.7 µM) | 8 to 64 (≈ 10.7 to 85.6 µM) | >8 | > 256 | > 256 | 32 (≈ 42.8 µM) | > 256 | >8 | 4 (≈ 5.35 µM) | 8 (≈ 10.7 µM) | 2 | 0.031 (≈ 0.0414 µM) | 0.125 (≈ 0.167 µM) | 4 | MIC [18]: 4 µg/mL (≈ 5.35 µM); MIC [19]: 128 µg/mL (≈ 171 µM); MIC [20]: ≤ 0.032 µg/mL; MIC [21]: 0.25 µg/mL (≈ 0.334 µM); MIC [22]: > 256 µg/mL; MIC [23]: > 256 µg/mL; MIC [24]: > 256 µg/mL; MIC [25]: > 256 µg/mL
3 | CC[C@H]1OC(=O)[C@H](C)[C@@H](OCC#Cc2ccc(NC(=O)c3ccccn3)nc2)[C@H](C)[C@@H](O[C@@H]2O[C@H](C)C[C@H](N(C)C)[C@H]2O)[C@](C)(OC)C[C@@H](C)/C(=N\OC)[C@H](C)[C@H]2OC(=O)O[C@@]21C | 4 (≈ 4.55 µM) | 4 (≈ 4.55 µM) | 16 (≈ 18.2 µM) | 4 | 16 (≈ 18.2 µM) |  | 16 (≈ 18.2 µM) | 16 (≈ 18.2 µM) | 1 | 128 (≈ 145 µM) | > 256 | > 256 | > 256 |  |  |  |  | 8 (≈ 9.09 µM) | 8 (≈ 9.09 µM) | 1 | 
4 | CC[C@H]1OC(=O)[C@H](C)[C@@H](OC(=O)CCNCCCCc2cccnc2)[C@H](C)[C@@H](O[C@@H]2O[C@H](C)C[C@H](N(C)C)[C@H]2O)[C@](C)(OC)C[C@@H](C)/C(=N\OC)[C@H](C)[C@H]2OC(=O)O[C@@]21C | 1 (≈ 1.18 µM) | 2 (≈ 2.36 µM) | 4 (≈ 4.71 µM) | 4 | 4 (≈ 4.71 µM) | 2 | 64 (≈ 75.4 µM) | 128 (≈ 151 µM) | 2 | 256 (≈ 302 µM) | 256 (≈ 302 µM) | 128 (≈ 151 µM) | > 256 |  | 128 (≈ 151 µM) | 256 (≈ 302 µM) | 2 |  |  |  | Ratio [29]: 1
